# Data published in ChEMBL document CHEMBL3351274, “Sensitization of tumor necrosis factor-related apoptosis-inducing ligand (TRAIL)-resistant primary prostate cancer cells by isoegomaketone from Perilla frutescens” (J Nat Prod, 2014).
# Assays:
# [1] = Induction of apoptosis in human RC-58T/h/SA#4 cells assessed as p53 expression at 20 uM after 6 hrs by immunoblotting analysis relative to untreated control; type: functional
# How it was run: (§1)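 RC-58T/h/SA#4 cells seeded at 5 × 10^4 cells/mL and cultured 24 h, then given compound across a concentration series or at fixed dose over a time course. Lysates were quantified by BCA. 10 μg protein/lane run on 12% SDS-PAGE and transferred to nitrocellulose. Blots probed for p53, CHOP and β-actin with HRP secondary and ECL.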
# [2] = Induction of apoptosis in human RC-58T/h/SA#4 cells assessed as DR4 expression at 20 uM after 12 hrs by immunoblotting analysis relative to untreated control; type: functional
# [3] = Induction of apoptosis in human RC-58T/h/SA#4 cells assessed as CHOP expression at 20 uM after 24 hrs by immunoblotting analysis relative to untreated control; type: functional; how it was run: as §1
# Homo sapiens [4] = species: Homo sapiens; experiment: Induction of apoptosis in human RC-58T/h/SA#4 cells assessed as CHOP expression at 2.5 to 40 uM by immunoblotting analysis relative to untreated control; type: functional, cell-based; settings: TDE = time-dependent effect; how it was run: as §1
# [5] = Induction of apoptosis in human RC-58T/h/SA#4 cells assessed as p53 expression at 20 uM after 12 hrs by immunoblotting analysis relative to untreated control; type: functional; how it was run: as §1
# [6] = Induction of apoptosis in human RC-58T/h/SA#4 cells assessed as procaspase-3 activation at 20 uM after 24 hrs by immunoblotting analysis relative to untreated control; type: functional
# How it was run: (§2)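 Cells seeded at 5 × 10^4 cells/mL and cultured 24 h, then given 20 μM compound and/or 100 ng/mL TRAIL for 24 h. Whole-cell lysate made in Tris/NaCl/EDTA/NaF/pyrophosphate/PMSF/aprotinin buffer, 30 min on ice, protein measured by BCA. 12% SDS-PAGE at 10 μg/lane, nitrocellulose blot, primary antibodies (caspase-3, -8, -9, Bax, Bcl-2, PARP) overnight at 4 °C, HRP secondary, ECL.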
# [7] = Induction of apoptosis in human RC-58T/h/SA#4 cells assessed as DR4 expression at 5 uM after 24 hrs by immunoblotting analysis relative to untreated control; type: functional
# [8] = Sensitization of TRAIL-induced apoptosis in human RC-58T/h/SA#4 cells assessed as procaspase-8 activation at 20 uM after 24 hrs by immunoblotting analysis relative to untreated control; type: functional; how it was run: as §2
# [9] = Induction of apoptosis in human RC-58T/h/SA#4 cells assessed as DR4 expression at 10 uM after 24 hrs by immunoblotting analysis relative to untreated control; type: functional
# [10] = Induction of apoptosis in human RC-58T/h/SA#4 cells assessed as p53 expression at 10 uM after 24 hrs by immunoblotting analysis relative to untreated control; type: functional; how it was run: as §1
# [11] = Induction of apoptosis in human RC-58T/h/SA#4 cells assessed as DR4 expression at 20 uM after 6 hrs by immunoblotting analysis relative to untreated control; type: functional
# Homo sapiens [12] = species: Homo sapiens; experiment: Induction of apoptosis in human RC-58T/h/SA#4 cells assessed as cytochrome C level in mitochondria at 20 uM after 24 hrs by immunoblotting analysis relative to untreated control; type: functional, cell-based
# How it was run: (§3)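 Cells grown in DMEM/10% FBS at 37 °C, 5% CO2, then treated 24 h with compound (20 μM) with or without TRAIL (100 ng/mL). Whole lysates were used for Bax and Bcl-2. Cytosolic and mitochondrial fractions were prepared with a mitochondria isolation kit for AIF and cytochrome c. Blotting used 10 μg protein/lane, 12% SDS-PAGE, nitrocellulose, overnight primary antibody at 4 °C and ECL detection.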
# [13] = Sensitization of TRAIL-induced apoptosis in human RC-58T/h/SA#4 cells assessed as PARP cleavage at 20 uM after 24 hrs by immunoblotting analysis relative to untreated control; type: functional; how it was run: as §2
# [14] = Sensitization of TRAIL-induced apoptosis in human RC-58T/h/SA#4 cells assessed as accumulation at Sub-G1 phase at 20 uM after 24 hrs by annexin-V/propidium iodide staining-based flow cytometry in presence of pan-caspase inhibitor z-VAD-fmk (reference value: 4.8%); type: functional
# [15] = Induction of apoptosis in human RC-58T/h/SA#4 cells assessed as DR5 expression at 20 uM after 18 hrs by immunoblotting analysis relative to untreated control; type: functional
# [16] = Sensitization of TRAIL-induced apoptosis in human RC-58T/h/SA#4 cells assessed as PARP cleavage at 20 uM after 24 hrs by immunoblotting analysis in presence of Dr5 Fc chimera relative to untreated control; type: functional
# How it was run: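 Cells pretreated 2 h with 100 ng/mL DR5 Fc chimera, then given 20 μM compound and/or 100 ng/mL TRAIL for 24 h. Total lysates immunoblotted (12% SDS-PAGE, nitrocellulose) for caspase-3, -8, -9 and PARP cleavage, with HRP secondary and ECL detection.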
# [17] = Induction of apoptosis in human RC-58T/h/SA#4 cells assessed as DR5 expression at 2.5 uM after 24 hrs by immunoblotting analysis relative to untreated control; type: functional
# [18] = Induction of apoptosis in human RC-58T/h/SA#4 cells assessed as Bcl-2 activation at 20 uM after 24 hrs by immunoblotting analysis relative to untreated control; type: functional; how it was run: as §3
# [19] = Induction of apoptosis in human RC-58T/h/SA#4 cells assessed as p53 expression at 2.5 uM after 24 hrs by immunoblotting analysis relative to untreated control; type: functional; how it was run: as §1
# [20] = Induction of apoptosis in human RC-58T/h/SA#4 cells assessed as CHOP expression at 10 uM after 24 hrs by immunoblotting analysis relative to untreated control; type: functional; how it was run: as §1
# [21] = Induction of apoptosis in human RC-58T/h/SA#4 cells assessed as DR5 expression at 10 uM after 24 hrs by immunoblotting analysis relative to untreated control; type: functional
# [22] = Induction of apoptosis in human RC-58T/h/SA#4 cells assessed as p53 expression at 20 uM after 24 hrs by immunoblotting analysis relative to untreated control; type: functional; how it was run: as §1
# [23] = Induction of apoptosis in human RC-58T/h/SA#4 cells assessed as p53 expression at 5 uM after 24 hrs by immunoblotting analysis relative to untreated control; type: functional
# How it was run: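 RC-58T/h/SA#4 cells (DMEM, 10% FBS, 37 °C, 5% CO2) exposed to the compound over a concentration range or time course. Lysates run on 12% SDS-PAGE at 10 μg protein/lane, transferred to nitrocellulose and blocked with BSA. Blots probed overnight at 4 °C with anti-p53, then HRP secondary antibody, ECL detection; β-actin as loading control.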
# Homo sapiens [24] = species: Homo sapiens; experiment: Sensitization of TRAIL-induced apoptosis in human RC-58T/h/SA#4 cells assessed as AIF level in mitochondria at 20 uM after 24 hrs by immunoblotting analysis relative to untreated control; type: functional, cell-based
# How it was run: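 Cells given 20 μM compound and/or 100 ng/mL TRAIL for 24 h. Mitochondrial and cytosolic fractions prepared with a mitochondria isolation kit. Fractions resolved by 12% SDS-PAGE at 10 μg/lane and immunoblotted with anti-cytochrome c or anti-AIF overnight at 4 °C, then HRP secondary and ECL detection.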
smiles,measurement,setting,value
CC(C)/C=C/C(=O)c1ccoc1,Ratio,[1],1.1
same,Ratio,[2],1
same,Ratio,[3],1.8
same,Activity,Homo sapiens [4],tde
same,Ratio,[5],1.8
same,Ratio,[6],1
same,Ratio,[7],1.1
same,Ratio,[8],0.3
same,Ratio,[9],1
same,Ratio,[10],2
same,Ratio,[11],1.1
same,Ratio,Homo sapiens [12],1.2
same,Ratio,[13],0.7
same,Activity,[14],14.4%
same,Ratio,[15],1.5
same,Ratio,[16],1
same,Ratio,[17],1
same,Ratio,[18],0.7
same,Ratio,[19],1.2
same,Ratio,[20],1.4
same,Ratio,[21],1.2
same,Ratio,[22],2.3
same,Ratio,[23],1.2
same,Ratio,Homo sapiens [24],0.3
